Laboratory results: publication PMC13334471 (Journal of molecular and cellular cardiology, 2026)

Columns and labels:
[1] = target: tropomyosin (rabbit cardiac α-tropomyosin) (Oryctolagus cuniculus, UniProt P58772); assay: LSPR binding of cTnT-C14 peptides to immobilized tropomyosin; settings: peptide 2 μM, mutants vs WT
In short: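 Rabbit cardiac α-Tm immobilized on a carboxyl-gold LSPR chip from 50 μg/mL in 10 mM Na acetate pH 4.0. Blocked with 1 M ethanolamine, then 1 mM 6-mercapto-1-hexanol in 30% EtOH. Peptides flowed at 20 μL/min for 4 min in 0.1 M KCl, 3 mM MgCl2, 10 mM imidazole-HCl pH 7.0; buffer dissociation to baseline or plateau. Plateau Δpm taken; 1:1 fit; KD = koff/kon.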

F-actin = F-actin (Oryctolagus cuniculus, UniProt P68135); assay: LSPR direct binding of cTnT-C14 peptides to immobilized F-actin; design: species or system rabbit; settings: mutants vs WT
In short: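 Rabbit back-muscle F-actin immobilized on a carboxyl-gold LSPR chip with no Tm, run as for the Tm binding assay. Chip blocked with ethanolamine and 6-mercapto-1-hexanol. Peptides flowed at 20 μL/min in 0.1 M KCl, 3 mM MgCl2, 10 mM imidazole-HCl pH 7.0, then buffer dissociation. Plateau Δpm taken; rate constants from 1:1 fit; KD = koff/kon.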

- Tm binding / binding signal (in words) [1]: non-Tm-binding
- F-actin binding / binding signal (in words) (F-actin): non-actin-binding
Sequence: INVLRNRINDNQKV [E16]
